pIC50: −log10 of the molar value.
Key:
K562 [1] = experiment: Antiproliferative activity against human K562 cells after 48 hrs by MTT assay; type: functional, cell-based; details: K562, 48 h
Summary of the method: (§1)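 Human CML K562 line grown in RPMI-1640 with 10% FBS, penicillin G and streptomycin (100 units/ml each) at 37°C, 5% CO2. 2000 cells/well were seeded and compounds were added at four concentrations 48 h later, in triplicate. After 48 h exposure, MTT (5 mg/ml) was added for 4 h. Formazan was dissolved in DMSO and read at 490 nm. IC50 is the mean of three experiments.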

K562 [2] = experiment: Antiproliferative activity against imatinib-resistant human K562 cells after 48 hrs by MTT assay; type: functional, cell-based; details: K562, 48 h; summary of the method: as §1
Bcr/Abl fusion protein = Bcr/Abl fusion protein (Homo sapiens, UniProt P00519); experiment: Inhibition of Bcr-Abl (unknown origin) after 60 mins by luminescent kinase assay; type: protein assay
Sequence of Bcr/Abl fusion protein (P00519 whole entry, the tested form may be a part): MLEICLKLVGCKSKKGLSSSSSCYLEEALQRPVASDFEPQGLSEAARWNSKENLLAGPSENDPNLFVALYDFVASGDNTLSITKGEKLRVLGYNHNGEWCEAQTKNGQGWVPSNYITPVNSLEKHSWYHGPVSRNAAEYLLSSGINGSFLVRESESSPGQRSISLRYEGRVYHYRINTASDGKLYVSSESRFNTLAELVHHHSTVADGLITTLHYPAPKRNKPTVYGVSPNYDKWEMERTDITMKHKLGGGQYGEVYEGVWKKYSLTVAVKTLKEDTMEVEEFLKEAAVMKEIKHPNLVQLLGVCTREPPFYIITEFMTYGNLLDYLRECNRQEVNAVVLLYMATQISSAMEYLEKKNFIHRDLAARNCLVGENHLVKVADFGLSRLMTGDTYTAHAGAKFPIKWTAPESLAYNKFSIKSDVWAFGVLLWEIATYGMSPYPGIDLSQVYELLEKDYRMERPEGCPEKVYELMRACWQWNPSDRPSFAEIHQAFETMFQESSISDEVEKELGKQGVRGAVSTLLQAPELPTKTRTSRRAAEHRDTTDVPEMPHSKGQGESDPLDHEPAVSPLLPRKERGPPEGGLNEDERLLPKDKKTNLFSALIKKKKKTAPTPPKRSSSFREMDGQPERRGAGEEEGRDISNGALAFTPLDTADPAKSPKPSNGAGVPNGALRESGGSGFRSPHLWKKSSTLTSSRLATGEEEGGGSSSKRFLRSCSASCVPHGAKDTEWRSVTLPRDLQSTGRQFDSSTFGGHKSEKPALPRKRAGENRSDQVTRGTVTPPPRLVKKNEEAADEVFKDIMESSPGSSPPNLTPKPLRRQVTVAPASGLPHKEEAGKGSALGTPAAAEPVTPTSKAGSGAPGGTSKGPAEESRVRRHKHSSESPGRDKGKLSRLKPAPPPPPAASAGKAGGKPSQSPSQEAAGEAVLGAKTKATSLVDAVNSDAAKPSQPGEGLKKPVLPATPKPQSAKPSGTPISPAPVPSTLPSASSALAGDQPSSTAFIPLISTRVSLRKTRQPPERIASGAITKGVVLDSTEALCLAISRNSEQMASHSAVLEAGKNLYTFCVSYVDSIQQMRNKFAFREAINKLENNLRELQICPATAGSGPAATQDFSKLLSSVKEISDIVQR
Sequence of Bcr/Abl fusion protein (P11274 whole entry, further chain, the tested form may be a part): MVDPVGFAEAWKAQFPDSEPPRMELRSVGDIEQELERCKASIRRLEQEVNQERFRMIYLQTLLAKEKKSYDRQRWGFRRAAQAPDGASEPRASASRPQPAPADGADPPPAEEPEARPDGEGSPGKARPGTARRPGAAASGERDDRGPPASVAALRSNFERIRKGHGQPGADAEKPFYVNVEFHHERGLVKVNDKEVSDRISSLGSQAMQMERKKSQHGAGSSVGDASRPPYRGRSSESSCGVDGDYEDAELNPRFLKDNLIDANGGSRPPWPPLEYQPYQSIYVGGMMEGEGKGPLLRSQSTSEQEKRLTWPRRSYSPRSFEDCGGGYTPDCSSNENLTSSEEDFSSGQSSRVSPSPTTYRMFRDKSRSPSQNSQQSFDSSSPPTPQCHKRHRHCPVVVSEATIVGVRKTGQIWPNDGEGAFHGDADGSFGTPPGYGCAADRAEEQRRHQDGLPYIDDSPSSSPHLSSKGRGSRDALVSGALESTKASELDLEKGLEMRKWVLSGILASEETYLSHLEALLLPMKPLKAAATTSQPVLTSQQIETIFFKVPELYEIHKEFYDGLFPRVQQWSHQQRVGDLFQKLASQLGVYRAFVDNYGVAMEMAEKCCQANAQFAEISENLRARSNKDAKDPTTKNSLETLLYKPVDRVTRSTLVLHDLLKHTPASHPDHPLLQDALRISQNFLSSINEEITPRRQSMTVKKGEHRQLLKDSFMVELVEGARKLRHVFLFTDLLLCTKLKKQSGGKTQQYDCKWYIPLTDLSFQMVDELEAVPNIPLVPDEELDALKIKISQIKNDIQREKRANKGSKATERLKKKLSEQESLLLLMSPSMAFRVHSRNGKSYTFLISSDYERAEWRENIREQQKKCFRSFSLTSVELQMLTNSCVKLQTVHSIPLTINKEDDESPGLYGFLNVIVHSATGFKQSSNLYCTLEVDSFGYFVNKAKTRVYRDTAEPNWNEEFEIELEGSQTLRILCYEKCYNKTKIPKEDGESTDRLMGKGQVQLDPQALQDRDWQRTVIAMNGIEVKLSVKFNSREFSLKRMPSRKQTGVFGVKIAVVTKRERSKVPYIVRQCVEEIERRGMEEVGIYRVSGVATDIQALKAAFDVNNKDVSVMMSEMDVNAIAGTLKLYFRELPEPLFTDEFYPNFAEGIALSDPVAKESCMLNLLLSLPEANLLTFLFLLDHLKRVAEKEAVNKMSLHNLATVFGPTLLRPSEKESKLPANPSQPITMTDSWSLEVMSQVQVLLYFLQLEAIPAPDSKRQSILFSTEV

pIC50 (K562 [1])	pIC50 (K562 [2])	pIC50 (Bcr/Abl fusion protein)	Compound
5.94	4.80	–	Cc1ccc(NC(=O)c2ccc(CN3CCN(C)CC3)cc2)cc1Nc1nccc(-c2cccnc2)n1 [IMATINIB]
4.52	–	–	O=C(c1ccc(-c2cccs2)cc1)N1CCN(C(=O)c2ccc(Cl)cc2Cl)CC1
4.12	3.31	6.03	COc1cccc(C(=O)N2CCN(C(=O)c3ccc(-c4cc(C)ccn4)cc3)CC2)c1
4.19	–	< 3.30	Cc1ccc(-c2ccc(C(=O)N3CCN(C(=O)c4cccc(F)c4)CC3)cc2)cn1
4.52	4.06	7.14	O=C(c1ccc(Br)cc1)N1CCN(C(=O)c2ccc(-c3cccs3)cc2)CC1
< 3.30	–	3.35	O=C(c1ccc(-c2nccs2)cc1)N1CCN(C(=O)c2cccc(F)c2)CC1
3.46	–	–	O=C(c1ccc(-c2cccnc2)cc1)N1CCN(C(=O)c2cccc(C(F)(F)F)c2)CC1
4.90	4.24	7.18	COc1cccc(C(=O)N2CCN(C(=O)c3ccc(-c4ccccn4)cc3)CC2)c1
4.33	–	–	Cc1ccc(-c2ccc(C(=O)N3CCN(C(=O)c4cccc(C(F)(F)F)c4)CC3)cc2)cn1
4.20	4.09	6.56	O=C(c1ccc(-c2cccnc2)cc1)N1CCN(C(=O)c2cccc(F)c2)CC1
< 3.30	–	< 3.30	O=C(c1ccc(-c2nccs2)cc1)N1CCN(C(=O)c2ccc(Cl)cc2Cl)CC1
4.50	–	4.72	Cc1ccnc(-c2ccc(C(=O)N3CCN(C(=O)c4cccc(N(C)C)c4)CC3)cc2)c1
< 3.30	–	–	O=C(c1ccc(-c2ccccn2)cc1)N1CCN(C(=O)c2cccc(F)c2)CC1
3.57	3.31	7.80	COc1cccc(C(=O)N2CCN(C(=O)c3ccc(-c4nccs4)cc3)CC2)c1
3.58	3.52	6.84	COc1cccc(C(=O)N2CCN(C(=O)c3ccc(-c4ccc(C)nc4)cc3)CC2)c1
3.96	–	< 3.30	Cc1ccc(-c2ccc(C(=O)N3CCN(C(=O)c4cccc(N(C)C)c4)CC3)cc2)cn1
3.75	–	5.94	CC(C)(C)c1ccc(C(=O)N2CCN(C(=O)c3ccc(-c4ccccn4)cc3)CC2)cc1
4.23	–	< 3.30	Cc1ccnc(-c2ccc(C(=O)N3CCN(C(=O)c4ccc(C(C)(C)C)cc4)CC3)cc2)c1
4.87	–	5.30	O=C(c1ccc(-c2cccs2)cc1)N1CCN(C(=O)c2cccc(F)c2)CC1
4.01	–	6.49	CN(C)c1cccc(C(=O)N2CCN(C(=O)c3ccc(-c4cccs4)cc3)CC2)c1
3.85	–	4.22	COc1cccc(C(=O)N2CCN(C(=O)c3ccc(-c4cccnc4)cc3)CC2)c1
4.53	–	4.34	CN(C)c1cccc(C(=O)N2CCN(C(=O)c3ccc(-c4ccccn4)cc3)CC2)c1
3.82	–	4.05	COc1cccc(C(=O)N2CCN(C(=O)c3ccc(-c4cccs4)cc3)CC2)c1
3.93	–	5.74	CN(C)c1cccc(C(=O)N2CCN(C(=O)c3ccc(-c4nccs4)cc3)CC2)c1
< 3.30	–	< 3.30	O=C(c1ccc(-c2ccccn2)cc1)N1CCN(C(=O)c2cccc(C(F)(F)F)c2)CC1
< 3.30	–	6.38	O=C(c1ccc(Br)cc1)N1CCN(C(=O)c2ccc(-c3nccs3)cc2)CC1
< 3.30	–	–	CN(C)c1cccc(C(=O)N2CCN(C(=O)c3ccc(-c4cccnc4)cc3)CC2)c1
4.13	< 3.00	4.20	Cc1ccnc(-c2ccc(C(=O)N3CCN(C(=O)c4cccc(F)c4)CC3)cc2)c1
4.38	3.02	6.95	Cc1ccnc(-c2ccc(C(=O)N3CCN(C(=O)c4cccc(C(F)(F)F)c4)CC3)cc2)c1

From ChEMBL document CHEMBL3612025, “Synthesis and biological evaluation of novel aromatic-heterocyclic biphenyls as potent anti-leukemia agents” (Eur J Med Chem, 2015)
